Assay outcomes deposited in PubChem by several laboratories.
Mcl1-Noxa inh = disrupts binding of human Mcl-1 to Noxa peptide | TR-FRET Mcl-1/Noxa peptide binding, 2 h | inhibition, % at 21.7 µM | hit rate 1.5% among 220,000;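 active = compounds that cut the protein-peptide binding signal by more than 50% relative to plate controls in a single-dose test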;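 note: His-tagged Mcl-1 with rhodamine Noxa BH3 peptide and terbium anti-His antibody; 0% = Mcl-1 plus Noxa peptide wells and 100% = peptide-only wells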
Target sequence (Q07820 whole entry, looked up): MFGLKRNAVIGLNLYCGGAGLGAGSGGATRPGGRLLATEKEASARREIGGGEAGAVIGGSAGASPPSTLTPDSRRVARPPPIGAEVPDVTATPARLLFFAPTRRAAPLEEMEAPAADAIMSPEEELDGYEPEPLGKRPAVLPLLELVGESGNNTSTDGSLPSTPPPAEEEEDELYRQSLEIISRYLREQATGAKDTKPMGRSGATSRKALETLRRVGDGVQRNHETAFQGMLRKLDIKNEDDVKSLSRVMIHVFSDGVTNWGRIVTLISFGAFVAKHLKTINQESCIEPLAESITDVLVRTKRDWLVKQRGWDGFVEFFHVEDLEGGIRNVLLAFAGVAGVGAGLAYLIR
RBBP9 inhibitor = blocks human serine hydrolase RBBP9; O75884; recombinant RBBP9, FP-Rh probe fluorescence polarization; inhibition, % at 7.94 µM; AID 1515; hit rate 0.2% among 220,000;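 active = inhibition above the campaign mean of all tested compounds plus 3 SD, cut at about 14% in these data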;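 note: plate controls were DMSO wells with RBBP9 for no effect and wells lacking RBBP9 protein for full effect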
Target sequence (O75884 whole entry, looked up): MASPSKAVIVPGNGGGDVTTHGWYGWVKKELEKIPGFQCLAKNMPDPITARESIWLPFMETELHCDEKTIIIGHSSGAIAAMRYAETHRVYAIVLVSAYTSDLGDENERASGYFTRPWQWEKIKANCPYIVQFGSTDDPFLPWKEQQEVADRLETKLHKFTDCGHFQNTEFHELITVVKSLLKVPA
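system = RBBP9 protein | input = RBBP9 at 2.5 µM in dispensed solution, before mixing | measured by = fluorescence polarization (mP), excitation 525 nm, emission 598 nm | incubation = enzyme-compound preincubation 30 min, then probe labeling 45 min, 25 °C | buffer or medium = Tris-NaCl-Pluronic buffer, pH 8.0 | compound = single dose 7.94 µM | also added = FP-Rh probe, 375 nM dispensing solution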
EBV gp42 block = blocks Epstein-Barr virus glycoprotein 42 binding. AID 1085. hit rate 0.42% among 220,000. Fluorescence polarization binding assay, mP read-out. inhibition, % (tested at 21.74 µM). Q1HVG2; in the data active = inhibition above about 50%
Mcl1 Bid PPI = disrupts binding of human Mcl-1 to Bid peptide; Q07820; TR-FRET Mcl-1/Bid-Dy647 peptide binding, 1536-well; inhibition, % at 21.7 µM; hit rate 0.97% among 220,000; AID 1021;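 active = compounds that cut the binding signal by more than half at the single screening dose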;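 note: His-tagged Mcl-1 with europium anti-His antibody binding Bid BH3 peptide; 0% = Mcl-1 plus peptide wells and 100% = peptide-only wells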
MCL1-BIM inh = MCL1-BIM-BH3 interaction inhibition (human). hit rate 0.68% among 320,000. inhibition, % at 10.9 µM. Q07820. GST-MCL1 / FITC-Bim-BH3 fluorescence polarization;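 active = inhibition above the mean inhibition of all tested compounds plus 3 SD, set per campaign, cut at about 40% in these data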;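 note: 0% = DMSO wells and 100% = unlabeled Bim-BH3 peptide control; higher means more loss of mP so more displacement of Bim peptide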
Bim-Mcl-1 = disrupts Bim peptide binding to human Mcl-1 | Bead-based flow cytometry, Bim peptide-Mcl-1 binding | inhibition, % at 10 µM | hit rate 0.1% among 190,000 | AID 1009; in the data active = inhibition above about 40%;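 note: 0% = no compound tracer wells and 100% = peptide blocker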
BCLXL inh confirm = Bcl-xL (human) inhibition, MCL1 counter-screen confirmation | shares compounds with MCL1-BIM inh | GST-Bcl-xL / FITC-Bim BH3 peptide FP binding | inhibition, % at 10.9 µM | hit rate 54% among 1,700 | AID 2166;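 active = inhibition above a cutoff equal to the mean inhibition of all tested compounds plus 3 SD, cut at about 30% in these data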;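 note: 0% = DMSO wells and 100% = unlabeled Bim BH3 control peptide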
MCL1 BIM confirm = MCL1-BIM-BH3 interaction inhibition, confirmation; shares compounds with MCL1-BIM inh; GST-MCL1 / FITC-Bim-BH3 fluorescence polarization; inhibition, % at 10.9 µM; hit rate 61% among 1,700; AID 2168;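 active = inhibition above the average of all tested compounds plus 3 SD, cut at about 40% in these data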;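 note: 0% = DMSO wells and 100% = unlabeled Bim-BH3 control peptide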
* marks the source's active call; other numbers are inactive results; . = no result shown; + = active, no number. The list is not random: actives were taken first. Their share in the collection is about 2.2%.

SMILES	Mcl1-Noxa inh	RBBP9 inhibitor	EBV gp42 block	Mcl1 Bid PPI	MCL1-BIM inh	Bim-Mcl-1	BCLXL inh confirm	MCL1 BIM confirm
Cc1ccc(NC(=O)CC2SC3=NCCCN3C2=O)c(C)c1 (configuration not stated)	.	-8	5	-12	112*	-4	51*	56*
CC(C)CNc1c(N)n(CC(C)C)c(=O)[nH]c1=O	7	-6	25	-64	.	-3	.	.
COc1cccc(CN2CCN(Cc3cc(OC)c(OC)cc3OC)CC2)c1	.	.	.	.	5	.	.	.
COc1ccc2nc(-c3ccco3)c(-c3ccco3)nc2c1	101*	6	37	26	88*	3	76*	126*
CC1(C(=O)NNC(=O)c2ccc(=O)oc2)CC1Br (configuration not stated)	-53	-5	33	-112	58*	.	41*	52*
CCOC(=O)c1sc2nc(C(C)C)c3c(c2c1N)CCC3	4	-6	7	-46	6	-3	.	.
O=C(CN(C(=O)CNC(=O)c1ccco1)c1ccc2c(c1)OCCO2)NC1CCCC1	9	-6	7	-48	8	3	.	.
COC(=O)c1c(C)c2c(C)cc3ccccn3c-2c1C(=O)OC	23	4	8	-57	51*	0	60*	74*
CC(=O)c1ccc2c(c1)N(CCCN1CCC(CCO)CC1)c1ccccc1S2	.	.	.	.	44*	.	28	33
COc1ccccc1CCNC(=O)CNC(=O)c1ccc2ccccc2c1	.	.	.	.	5	.	.	.
CSc1ccc(C2C(C(=O)c3ccco3)=C(O)C(=O)N2c2nnc(SC)s2)cc1 (configuration not stated)	.	.	.	.	93*	.	143*	168*
Cc1cccc(N=Cc2cc3c(cc2[N+](=O)[O-])OCO3)c1	-3	1	-20	-80	16	0	.	.
O=C(N/N=C/c1ccc(F)cc1)c1cc(-c2ccco2)nc2ccccc12	104*	0	83*	98*	64*	-1	33*	80*
O=C(CSc1n[nH]c(=O)[nH]c1=O)Nc1ccc(Br)cc1Br	.	.	.	.	3	.	.	.
COC(=O)[C@]1(Cc2ccccc2)N[C@H](c2ccc(-c3cc(C(C)=O)cs3)cc2)[C@@H]2C(=O)N(C)C(=O)[C@@H]21	.	.	.	.	7	.	.	.
O=C(Nc1ccc2nc(-c3ccco3)c(-c3ccco3)nc2c1)N1CCN(c2ccccn2)CC1	64*	0	-3	-55	53*	15	58*	71*
Cc1sc2nc(SCC(=O)NCc3ccco3)n(C)c(=O)c2c1C	14	-9	-2	-10	4	0	.	.
O=C(CSc1nnc(SCc2ccccc2)s1)N/N=C/C=C\c1ccco1	54*	-4	53*	-59	43*	-2	31*	59*
COc1ccccc1NC(=O)CSc1nnc2ccc(-c3cccnc3)nn12	11	-6	2	-61	-6	-1	.	.
CC(C)C(C(=O)OCC(=O)c1ccccc1)N1C(=O)C2C3C=CC(C3)C2C1=O (configuration not stated)	19	0	-3	-22	6	3	.	.
O=C(O)Cn1c2ccccc2c2n[nH]c(=S)nc21	.	.	.	.	20	.	.	.
N#C/C(=C/c1ccc(N2CCCC2)c([N+](=O)[O-])c1)c1nc2ccccc2[nH]1	25	-8	5	40	5	0	.	.
CCSc1ncc(/C=N/Nc2ccccc2)n1C	15	-8	0	7	0	-1	.	.
CCCCOc1ccc(C2OC34CCCCC3C(C#N)(C#N)C2(C#N)C(=N)O4)cc1 (configuration not stated)	12	9	-1	-35	166*	0	52*	68*
O=C(CSC1=NS(=O)(=O)c2cc(Cl)ccc2N1)c1ccc(Cl)cc1	.	.	.	.	-2	.	.	.
SMILES	Mcl1-Noxa inh	RBBP9 inhibitor	EBV gp42 block	Mcl1 Bid PPI	MCL1-BIM inh	Bim-Mcl-1	BCLXL inh confirm	MCL1 BIM confirm
CC(Oc1cc2oc(=O)c3c(c2cc1Cl)CCC3)C(=O)N1C[C@H]2C[C@@H](C1)c1cccc(=O)n1C2 (some centres not stated)	.	.	.	.	8	.	.	.
COC(=O)CCC(=O)NNC(=O)C1CC1(c1ccccc1)c1ccccc1 (configuration not stated)	.	.	.	.	-2	.	.	.
COc1ccc(C2=CC(c3ccc(F)cc3)n3nnnc3N2)cc1 (configuration not stated)	7	0	8	-3	-2	2	.	.
Cn1c(=O)c(Nc2ccc(Cl)cc2)c2c3c(cccc31)C(=O)c1ccccc1-2	-5	-1	176*	-36	+	15	162*	197*
C/C(=N\NC(=O)c1cc(O)cc(O)c1)c1ccc(NC(=O)Cc2ccccc2)cc1	.	.	.	.	78*	.	46*	93*
Cc1ccccc1N=Cc1cccc(O)c1O	16	-8	19	-5	65*	-1	37*	56*
CCCc1cc(=O)[nH]c(Nc2ccc3c(c2)OCCO3)n1	3	-4	5	-38	-5	1	.	.
CCC(C)NC(=O)Cn1cnc2sc(C)c(S(=O)(=O)N3CCN(c4ccccc4OC)CC3)c2c1=O (configuration not stated)	.	.	.	.	1	.	.	.
COc1cccc2c(SCC(=O)N/N=C/c3ccc(O)c(O)c3)cc(C)nc12	64*	-10	15	-16	43*	10	36*	72*
CCOC(=O)C(=O)NCc1ccc(/C=C2/N=C(C)C(C(=O)OCC)=C2O)o1	10	-5	-13	-16	16	-1	.	.
CC(C)OCCCNC(=O)c1cccc2c1C(=O)c1ccc(Cl)cc1S2(=O)=O	.	.	.	.	7	.	.	.
O=C(O)CC1S/C(=N/N=C/c2ccc(-c3ccc(Cl)c([N+](=O)[O-])c3)o2)NC1=O (configuration not stated)	24	-1	9	-57	41*	0	12	37
COc1ccc(-c2cc(=O)oc3cc(OC(C)C(=O)O)ccc23)cc1 (configuration not stated)	13	-3	-1	29	0	-3	.	.
O=C(Nc1ccccc1)c1ccc2nc(-c3ccco3)c(-c3ccco3)nc2c1	101*	8	-4	32	40*	13	30	47*
CC(=O)c1cc(-c2ccccc2)n(CC(=O)N2CCN(C3CCCC3)CC2)c1C	-15	-10	-3	-32	55*	-3	19	24
CCCCCCCCCCCCCCCC(=O)OC(CC(=O)O)C[N+](C)(C)C (configuration not stated)	.	.	.	.	85*	.	9	8
CN1CCc2c(sc(NC(=O)c3cc(Cl)sc3Cl)c2C(N)=O)C1	.	.	.	.	48*	.	7	13
COc1ccc(-c2cc(=O)oc3c(O)c(O)ccc23)cc1	.	.	.	.	68*	.	72*	93*
C=CCOc1cccc(C2C(C(=O)c3ccc(C)o3)=C(O)C(=O)N2c2nccs2)c1 (configuration not stated)	7	0	179*	-74	162*	2	137*	162*
NC(=O)C[n+]1cccc2ccccc21	47	-2	46	-26	+	2	101*	124*
CCN(CC)c1ccc(C=Nc2cc(C)ccc2C)c(O)c1	16	-10	-3	-57	-1	-3	.	.
COc1cccc(NC(=O)c2cc(-c3ccc(C)o3)nc3ccccc23)c1	.	.	.	.	0	.	.	.
Cc1c(N)c(C(C)(C)C)cc(C(C)(C)C)c1[N+](=O)[O-]	-6	-6	15	-2	5	-2	.	.
Cc1ccc2c(c1)C(c1ccccc1)N(C(=O)c1ccc3c(c1)OCO3)CC(=O)N2 (configuration not stated)	13	-1	-15	-1	1	.	.	.
